In ChEMBL document CHEMBL1139344, “Antagonists of the human A(2A) adenosine receptor. 4. Design, synthesis, and preclinical evaluation of 7-aryltriazolo[4,5-d]pyrimidines” (J Med Chem, 2009):
Converted amounts (≈) assume the structure as drawn. The source made the active and inactive calls. The rule behind the calls is not given here.

Tests used:
[1] = Solubility at neutral pH; type: physicochemical
[2] = biological target: T1, Adenosine receptor A1 (Homo sapiens, UniProt P30542); test: Displacement of radioligand from human recombinant adenosine A1 receptor at 21 degC after 90 mins by cell-based microplate scintillation counting
T1 sequence (P30542 whole entry): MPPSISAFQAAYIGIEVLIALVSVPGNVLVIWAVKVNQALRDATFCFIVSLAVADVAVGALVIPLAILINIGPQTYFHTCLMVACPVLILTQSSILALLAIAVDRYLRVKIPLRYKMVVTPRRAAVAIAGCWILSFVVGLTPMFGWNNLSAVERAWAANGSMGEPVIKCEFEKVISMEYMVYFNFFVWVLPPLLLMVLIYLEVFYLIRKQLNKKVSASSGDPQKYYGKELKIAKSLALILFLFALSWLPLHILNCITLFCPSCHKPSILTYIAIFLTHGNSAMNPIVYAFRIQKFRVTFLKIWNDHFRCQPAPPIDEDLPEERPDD

[3] = biological target: T2, Adenosine receptor A2b (Homo sapiens, UniProt P29275); test: Displacement of radioligand from human recombinant adenosine A2B receptor at 21 degC after 60 mins by cell-based microplate scintillation counting
T2 sequence (P29275 whole entry): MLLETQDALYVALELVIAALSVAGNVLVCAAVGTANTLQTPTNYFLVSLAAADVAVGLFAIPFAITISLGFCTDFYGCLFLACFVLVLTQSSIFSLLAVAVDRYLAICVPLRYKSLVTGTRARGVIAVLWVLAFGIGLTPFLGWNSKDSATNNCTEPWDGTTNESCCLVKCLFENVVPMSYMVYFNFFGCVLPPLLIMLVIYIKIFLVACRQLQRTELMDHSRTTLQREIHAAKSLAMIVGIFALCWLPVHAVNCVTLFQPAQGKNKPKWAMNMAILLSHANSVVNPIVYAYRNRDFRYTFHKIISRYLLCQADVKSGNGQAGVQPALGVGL

[4] = biological target: T3, Adenosine receptor A3 (Homo sapiens, UniProt P0DMS8); test: Displacement of radioligand from human recombinant adenosine A3 receptor at 21 degC after 60 mins by cell-based microplate scintillation counting
T3 sequence (P0DMS8 whole entry): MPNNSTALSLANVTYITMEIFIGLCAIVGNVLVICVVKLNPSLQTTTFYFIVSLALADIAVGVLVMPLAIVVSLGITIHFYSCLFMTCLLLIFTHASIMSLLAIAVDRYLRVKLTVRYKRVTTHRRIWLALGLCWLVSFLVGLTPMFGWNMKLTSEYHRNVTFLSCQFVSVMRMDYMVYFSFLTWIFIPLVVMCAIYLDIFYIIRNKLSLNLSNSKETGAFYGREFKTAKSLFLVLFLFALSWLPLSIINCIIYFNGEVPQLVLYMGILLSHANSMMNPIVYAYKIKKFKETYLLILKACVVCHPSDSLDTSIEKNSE

[5] = test system: Mus musculus; test: Reversal of haloperidol-induced hypolocomotion in po dosed TO mouse assessed as minimal effective dose administered 15 mins prior to testing done for 60 mins; type: functional; details: read-out: MED
In short: (§1)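 Haloperidol (0.2 mg/kg ip) used to induce hypolocomotion; antagonist given orally over 0.01-10 mg/kg in mouse and rat; activity scored as time spent active during a 60 min session; p < 0.05 versus vehicle (+haloperidol) control; minimal effective dose taken as lowest active dose.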

[6] = test system: Rattus norvegicus; test: Reversal of haloperidol-induced hypolocomotion in po dosed Sprague-Dawley rat assessed as minimal effective dose administered 120 mins prior to testing done for 60 mins; type: functional; details: read-out: MED; in short: as §1
[7] = biological target: Adenosine receptor A2a (Homo sapiens, UniProt P29274); test: Displacement of radioligand from human recombinant adenosine A2A receptor at 21 degC after 90 mins by cell-based microplate scintillation counting
Chain of Adenosine receptor A2a (P29274 whole entry): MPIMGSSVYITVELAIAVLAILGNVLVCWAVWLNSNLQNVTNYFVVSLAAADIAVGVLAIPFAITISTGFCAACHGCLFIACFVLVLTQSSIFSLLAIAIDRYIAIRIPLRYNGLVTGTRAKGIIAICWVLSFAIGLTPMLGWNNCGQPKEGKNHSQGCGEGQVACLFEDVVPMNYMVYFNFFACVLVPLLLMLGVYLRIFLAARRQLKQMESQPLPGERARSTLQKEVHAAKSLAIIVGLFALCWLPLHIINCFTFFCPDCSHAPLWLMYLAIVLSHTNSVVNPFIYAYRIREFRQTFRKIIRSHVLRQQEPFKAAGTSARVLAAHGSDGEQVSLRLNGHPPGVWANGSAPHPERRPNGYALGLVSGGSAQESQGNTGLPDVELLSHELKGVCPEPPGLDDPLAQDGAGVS

[8] = test system: Mus musculus; test: Reversal of haloperidol-induced hypolocomotion in TO mouse assessed as time spent for locomotor activity at 30 mg/kg, po administered 15 mins prior and measured for 60 mins; type: functional, organism-based; parameters: dose 30 mg/kg
[9] = test system: Rattus norvegicus; test: Reversal of haloperidol-induced hypolocomotion in Sprague-Dawley rat assessed as time spent for locomotor activity at 30 mg/kg, po administered 120 mins prior and measured for 60 mins; type: functional, organism-based; parameters: dose 30 mg/kg
[10] = test system: Liver microsomes; test: Metabolic stability in rat liver microsomes after 30 mins; type: ADME, Microsome; details: 0.5 h
In short: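 Turnover by rodent liver microsomes measured as percent turnover after 30 min.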

[11] = Aqueous solubility in phosphate buffered saline; type: physicochemical
[12] = test system: Mus musculus; test: Reversal of haloperidol-induced hypolocomotion in po dosed TO mouse assessed as time spent for locomotor activity administered 120 mins prior to testing done for 60 mins; type: functional, organism-based; in short: as §1
[13] = test system: Rattus norvegicus; test: Reversal of haloperidol-induced hypolocomotion in po dosed Sprague-Dawley rat assessed as time spent for locomotor activity administered 15 mins prior to testing done for 60 mins; type: functional, organism-based; in short: as §1
[14] = test system: Mus musculus; test: Reversal of haloperidol-induced hypolocomotion in TO mouse assessed as time spent for locomotor activity at 1 mg/kg, po administered 15 mins prior to testing done for 60 mins; type: functional, organism-based; parameters: dose 1 mg/kg; in short: as §1

SMILES	solubility [1]	Ki [2]	Ki [3]	Ki [4]	minimal effective dose [5]	minimal effective dose [6]	Ki [7]	Activity [8]	Activity [9]	Stability [10]	solubility [11]	Activity [12]	Activity [13]	Activity [14]
Cc1cc(Cn2nnc3c(-c4ccco4)nc(N)nc32)ccc1N.Cl.Cl	18 mg/mL													
Nc1nc(-c2ccco2)c2nnn(Cc3ccccc3N)c2n1		63 nM	123 nM	302 nM	10 mg/kg	10 mg/kg								
CC(C)NC(=O)c1cccc(Cn2nnc3c(-c4ccco4)nc(N)nc32)c1		733 nM	593 nM	530 nM			10.8 nM	inactive	inactive	Stable	30 µM (≈ 11.3 µg/mL)			
Nc1nc(-c2ccco2)c2nnn(Cc3cccnc3)c2n1		931 nM	225 nM	1020 nM			14.5 nM					inactive	inactive	
Nc1nc(-c2ccco2)c2nnn(Cc3cccs3)c2n1		117 nM	88 nM	123 nM	30 mg/kg	30 mg/kg	2.3 nM							
Nc1nc(-c2ccco2)c2nnn(Cc3ccccn3)c2n1		1120 nM	258 nM	1080 nM			12 nM					inactive	inactive	
CCc1cc(Cn2nnc3c(-c4ccco4)nc(N)nc32)ccc1N		26 nM	118 nM	221 nM			1 nM					inactive	inactive	
Nc1nc(-c2ccco2)c2nnn(Cc3ccc([N+](=O)[O-])cc3)c2n1		769 nM	440 nM	1230 nM			28 nM	inactive	inactive	Stable	30 µM (≈ 10.1 µg/mL)			
Nc1cccc(Cn2nnc3c(-c4ccco4)nc(N)nc32)c1		131 nM	270 nM	792 nM			2.5 nM							Active
Nc1nc(-c2cc[nH]n2)c2nnn(Cc3ccccc3F)c2n1		1660 nM	1780 nM	1290 nM			239 nM	inactive	inactive	Stable	30 µM (≈ 9.31 µg/mL)			
Nc1ccc(Cn2nnc3c(-c4ccco4)nc(N)nc32)cc1		190 nM	46 nM	752 nM			1.5 nM							Active
N#Cc1ccc(Cn2nnc3c(-c4ccco4)nc(N)nc32)cc1		738 nM	885 nM	1050 nM			73 nM	inactive	inactive	Stable	30 µM (≈ 9.52 µg/mL)			
Nc1nc(-c2ccco2)c2nnn(Cc3ccccc3)c2n1		83 nM	122 nM	285 nM			1.9 nM	inactive	inactive	Stable	30 µM (≈ 8.77 µg/mL)			
CC(C)c1cc(Cn2nnc3c(-c4ccco4)nc(N)nc32)ccc1N		50 nM	397 nM	251 nM			1.5 nM					inactive	inactive	
CNc1ccc(Cn2nnc3c(-c4ccco4)nc(N)nc32)cc1		40 nM	181 nM	636 nM			1.6 nM							Active
CC(C)N(C)C(=O)c1cccc(Cn2nnc3c(-c4ccco4)nc(N)nc32)c1		1130 nM	937 nM	2470 nM			22 nM	inactive	inactive	Stable	30 µM (≈ 11.7 µg/mL)			
NC(=O)c1cccc(Cn2nnc3c(-c4ccco4)nc(N)nc32)c1		700 nM	132 nM	2580 nM			11.1 nM	inactive	inactive	Stable	30 µM (≈ 10.1 µg/mL)			
Cc1ccc(-c2nc(N)nc3c2nnn3Cc2ccccc2F)o1		19 nM	6 nM	260 nM	3 mg/kg	3 mg/kg	2.1 nM	inactive	inactive	Stable	30 µM (≈ 9.73 µg/mL)			
Cc1ccccc1Cn1nnc2c(-c3ccco3)nc(N)nc21		183 nM	282 nM	341 nM			3 nM	inactive	inactive	Stable	30 µM (≈ 9.19 µg/mL)			
Nc1nc(-c2cnn[nH]2)c2nnn(Cc3ccccc3F)c2n1		2960 nM	1290 nM	2810 nM			400 nM	inactive	inactive	Stable	30 µM (≈ 9.34 µg/mL)			
Nc1nc(-c2ccco2)c2nnn(Cc3cccc([N+](=O)[O-])c3)c2n1		231 nM	646 nM	844 nM			3.7 nM	inactive	inactive	Stable	30 µM (≈ 10.1 µg/mL)			
Nc1nc(-c2ccco2)c2nnn(Cc3ccsc3)c2n1		78 nM	164 nM	136 nM			1.9 nM					inactive	inactive	
CS(=O)(=O)O.Cc1cc(Cn2nnc3c(-c4ccco4)nc(N)nc32)ccc1N	36 mg/mL													
